# ChEMBL document CHEMBL2331168, “Anticonvulsant evaluation of aminoalkanol derivatives of 2- and 4-methylxanthone” (Bioorg Med Chem, 2013)
# Active and inactive are the calls of the source.
# Legend:
# [1] = Neurotoxicity in ip dosed albino mouse assessed as minimal motor impairment after 1 hr by rotorod test; type: toxicity, organism-based; conditions: in vivo
# Method in brief: (§1)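 TD50, with 95% confidence intervals, was the ip dose causing neurotoxicity in 50% of male albino mice. Deficit was judged on the rotorod: a 1 in. knurled rod at 6 rpm, where failure to hold on for 1 min in each of three trials counted as deficit. Read at the stated time after dosing.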
# [2] = test system: Mus musculus; assay: Protective index, ratio TD50 for albino mouse to ED50 for albino mouse by subcutaneous pentetrazole-induced seizure test after 0.5 hrs; type: functional
# [3] = test system: Mus musculus; assay: Anticonvulsant activity in ip dosed albino mouse assessed as protection against subcutaneous pentetrazole-induced seizures after 0.5 hrs; type: functional
# [4] = organism: Mus musculus; assay: Protective index, ratio TD50 for albino mouse to ED50 for albino mouse by maximal electroshock-induced seizure test after 0.5 hrs; type: functional
# Method in brief: (§2)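 Protective index was calculated as mouse ip TD50 (rotorod) divided by mouse ip MES ED50, both obtained by quantitative dose-response testing at the stated post-dose time.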
# [5] = test system: Mus musculus; assay: Anticonvulsant activity in ip dosed albino mouse assessed as protection against maximal electroshock-induced seizures after 0.5 hrs; type: functional
# Method in brief: (§3)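 ED50, with 95% confidence intervals, was the ip dose protecting 50% of mice in the MES test. It was measured at the stated post-dose time in male albino mice given suspensions in 0.5% methylcellulose. MES used 60 Hz, 50 mA, 0.2 s corneal stimulation, and the endpoint was abolition of hindlimb tonic extension.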
# [6] = test system: Rattus norvegicus; assay: Anticonvulsant activity in Sprague-Dawley rat assessed as protection against maximal electroshock-induced seizures at 30 mg/kg, po after 1 hr; type: functional, organism-based; design: dose 30 mg/kg
# Method in brief: (§4)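 Male Sprague-Dawley rats dosed orally at 30 mg/kg and tested at 0.25, 0.5, 1, 2 and 4 h. Seizures were induced by 60 Hz alternating current at 150 mA for 0.2 s through corneal electrodes, after a drop of 0.9% NaCl in each eye. Protection meant abolition of hindlimb tonic extension. Reported as protected/tested, usually 4 rats per time point.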
# [7] = test system: Mus musculus; assay: Neurotoxicity in albino mouse assessed as minimal motor impairment at 100 mg/kg, ip after 4 hrs by rotorod test; type: toxicity, organism-based; design: dose 100 mg/kg, route intraperitoneal; conditions: in vivo
# Method in brief: (§5)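 Male albino mice (Carworth Farms No. 1) were dosed ip with suspensions in 0.5% methylcellulose and put on a 1 in. knurled rod rotating at 6 rpm at set times after dosing. Neurotoxicity meant failure to stay on the rod for at least 1 min in each of three trials. Scored as impaired/tested.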
# [8] = test system: Mus musculus; assay: Neurotoxicity in albino mouse assessed as minimal motor impairment at 30 mg/kg, ip after 4 hrs by rotorod test; type: toxicity, organism-based; design: dose 30 mg/kg, route intraperitoneal; conditions: in vivo; method in brief: as §5
# [9] = test system: Mus musculus; assay: Neurotoxicity in albino mouse assessed as minimal motor impairment at 100 mg/kg, ip after 0.5 hrs by rotorod test; type: toxicity, organism-based; design: dose 100 mg/kg, route intraperitoneal; conditions: in vivo; method in brief: as §5
# [10] = test system: Mus musculus; assay: Anticonvulsant activity in albino mouse assessed as protection against subcutaneous pentetrazole-induced seizures at 300 mg/kg, ip after 4 hrs; type: functional, organism-based; design: dose 300 mg/kg
# Method in brief: (§6)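 Male albino mice (Carworth Farms No. 1) received compound ip in 0.5% methylcellulose, then pentetrazole 85 mg/kg sc in 0.9% NaCl at 0.5 or 4 h. Mice were watched for at least 30 min. Protection meant no threshold seizure, defined as a single clonic spasm lasting at least 5 s. Scored as protected/tested.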
# [11] = test system: Mus musculus; assay: Anticonvulsant activity in albino mouse assessed as protection against subcutaneous pentetrazole-induced seizures at 100 mg/kg, ip after 4 hrs; type: functional, organism-based; design: dose 100 mg/kg; method in brief: as §6
# [12] = test system: Mus musculus; assay: Anticonvulsant activity in albino mouse assessed as protection against subcutaneous pentetrazole-induced seizures at 300 mg/kg, ip after 0.5 hrs; type: functional, organism-based; design: dose 300 mg/kg; method in brief: as §6
# [13] = test system: Mus musculus; assay: Anticonvulsant activity in albino mouse assessed as protection against subcutaneous pentetrazole-induced seizures at 30 mg/kg, ip after 4 hrs; type: functional, organism-based; design: dose 30 mg/kg; method in brief: as §6
# [14] = test system: Mus musculus; assay: Anticonvulsant activity in albino mouse assessed as protection against subcutaneous pentetrazole-induced seizures at 100 mg/kg, ip after 0.5 hrs; type: functional, organism-based; design: dose 100 mg/kg; method in brief: as §6
# [15] = test system: Mus musculus; assay: Anticonvulsant activity in albino mouse assessed as protection against subcutaneous pentetrazole-induced seizures at 30 mg/kg, ip after 0.5 hrs; type: functional, organism-based; design: dose 30 mg/kg; method in brief: as §6
# [16] = test system: Mus musculus; assay: Anticonvulsant activity in albino mouse assessed as protection against maximal electroshock-induced seizures at 300 mg/kg, ip after 4 hrs; type: functional, organism-based; design: dose 300 mg/kg
# Method in brief: (§7)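 Male albino mice (Carworth Farms No. 1) were given the compound ip as a suspension in 0.5% methylcellulose at 3–300 mg/kg. MES testing was at 0.5 and 4 h, sometimes also at 0.25 and 1 h. Current was 60 Hz, 50 mA, 0.2 s via corneal electrodes, with saline eye drops. Protection meant no hindlimb tonic extension, scored as protected/tested.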
# [17] = test system: Mus musculus; assay: Anticonvulsant activity in albino mouse assessed as protection against maximal electroshock-induced seizures at 100 mg/kg, ip after 4 hrs; type: functional, organism-based; design: dose 100 mg/kg; method in brief: as §7
# [18] = test system: Mus musculus; assay: Anticonvulsant activity in albino mouse assessed as protection against maximal electroshock-induced seizures at 30 mg/kg, ip after 4 hrs; type: functional, organism-based; design: dose 30 mg/kg; method in brief: as §7
# [19] = test system: Mus musculus; assay: Anticonvulsant activity in albino mouse assessed as protection against maximal electroshock-induced seizures at 300 mg/kg, ip after 0.5 hrs; type: functional, organism-based; design: dose 300 mg/kg; method in brief: as §7
# [20] = test system: Mus musculus; assay: Anticonvulsant activity in albino mouse assessed as protection against maximal electroshock-induced seizures at 100 mg/kg, ip after 0.5 hrs; type: functional, organism-based; design: dose 100 mg/kg; method in brief: as §7
# [21] = test system: Mus musculus; assay: Anticonvulsant activity in albino mouse assessed as protection against maximal electroshock-induced seizures at 30 mg/kg, ip after 0.5 hrs; type: functional, organism-based; design: dose 30 mg/kg; method in brief: as §7
# [22] = test system: Mus musculus; assay: Neurotoxicity in albino mouse assessed as minimal motor impairment at 30 mg/kg, ip after 0.5 hrs by rotorod test; type: toxicity, organism-based; design: dose 30 mg/kg, route intraperitoneal; conditions: in vivo; method in brief: as §5
# [23] = test system: Rattus norvegicus; assay: Neurotoxicity in Sprague-Dawley rat assessed as minimal motor impairment at 30 mg/kg, po after 1 hr by rotorod test; conditions: in vivo
# [24] = test system: Rattus norvegicus; assay: Neurotoxicity in Sprague-Dawley rat assessed as minimal motor impairment at 30 mg/kg, po after 4 hrs by rotorod test; conditions: in vivo
# [25] = test system: Rattus norvegicus; assay: Neurotoxicity in Sprague-Dawley rat assessed as minimal motor impairment at 30 mg/kg, po after 2 hrs by rotorod test; conditions: in vivo
# [26] = test system: Rattus norvegicus; assay: Neurotoxicity in Sprague-Dawley rat assessed as minimal motor impairment at 30 mg/kg, po after 0.5 hrs by rotorod test; conditions: in vivo
# [27] = test system: Rattus norvegicus; assay: Neurotoxicity in Sprague-Dawley rat assessed as minimal motor impairment at 30 mg/kg, po after 0.25 hrs by rotorod test; conditions: in vivo
# [28] = test system: Mus musculus; assay: Neurotoxicity in albino mouse assessed as minimal motor impairment at 300 mg/kg, ip after 4 hrs by rotorod test; type: toxicity, organism-based; design: dose 300 mg/kg, route intraperitoneal; conditions: in vivo; method in brief: as §5
# [29] = test system: Mus musculus; assay: Neurotoxicity in albino mouse assessed as minimal motor impairment at 100 mg/kg, ip after 1 hr by rotorod test; type: toxicity, organism-based; design: dose 100 mg/kg, route intraperitoneal; conditions: in vivo; method in brief: as §5
# [30] = test system: Mus musculus; assay: Neurotoxicity in albino mouse assessed as minimal motor impairment at 100 mg/kg, ip after 0.25 hrs by rotorod test; type: toxicity, organism-based; design: dose 100 mg/kg, route intraperitoneal; conditions: in vivo; method in brief: as §5
# [31] = test system: Mus musculus; assay: Anticonvulsant activity in albino mouse assessed as protection against maximal electroshock-induced seizures at 100 mg/kg, ip after 1 hr; type: functional, organism-based; design: dose 100 mg/kg; method in brief: as §7
# [32] = test system: Mus musculus; assay: Anticonvulsant activity in albino mouse assessed as protection against maximal electroshock-induced seizures at 100 mg/kg, ip after 0.25 hrs; type: functional, organism-based; design: dose 100 mg/kg; method in brief: as §7
# [33] = test system: Mus musculus; assay: Protective index, ratio TD50 for albino mouse to ED50 for albino mouse by subcutaneous pentetrazole-induced seizure test after 1 hr; type: functional
# [34] = test system: Mus musculus; assay: Anticonvulsant activity in ip dosed albino mouse assessed as protection against subcutaneous pentetrazole-induced seizures after 1 hr; type: functional
# [35] = organism: Mus musculus; assay: Protective index, ratio TD50 for albino mouse to ED50 for albino mouse by maximal electroshock-induced seizure test after 1 hr; type: functional; method in brief: as §2
# [36] = test system: Mus musculus; assay: Anticonvulsant activity in ip dosed albino mouse assessed as protection against maximal electroshock-induced seizures after 1 hr; type: functional; method in brief: as §3
# [37] = test system: Rattus norvegicus; assay: Anticonvulsant activity in Sprague-Dawley rat assessed as protection against maximal electroshock-induced seizures at 30 mg/kg, po after 2 hrs; type: functional, organism-based; design: dose 30 mg/kg; method in brief: as §4
# [38] = test system: Rattus norvegicus; assay: Anticonvulsant activity in Sprague-Dawley rat assessed as protection against maximal electroshock-induced seizures at 30 mg/kg, po after 0.5 hrs; type: functional, organism-based; design: dose 30 mg/kg; method in brief: as §4
# [39] = test system: Rattus norvegicus; assay: Anticonvulsant activity in Sprague-Dawley rat assessed as protection against maximal electroshock-induced seizures at 30 mg/kg, po after 0.25 hrs; type: functional, organism-based; design: dose 30 mg/kg; method in brief: as §4
# [40] = Neurotoxicity in ip dosed albino mouse assessed as minimal motor impairment after 2 hrs by rotorod test; type: toxicity, organism-based; conditions: in vivo; method in brief: as §1
# [41] = test system: Mus musculus; assay: Protective index, ratio TD50 for albino mouse to ED50 for albino mouse by subcutaneous pentetrazole-induced seizure test after 2 hrs; type: functional
# [42] = test system: Mus musculus; assay: Anticonvulsant activity in ip dosed albino mouse assessed as protection against subcutaneous pentetrazole-induced seizures after 2 hrs; type: functional
# [43] = test system: Rattus norvegicus; assay: Anticonvulsant activity in Sprague-Dawley rat assessed as protection against maximal electroshock-induced seizures at 30 mg/kg, po after 4 hrs; type: functional, organism-based; design: dose 30 mg/kg; method in brief: as §4
# [44] = test system: Mus musculus; assay: Neurotoxicity in albino mouse assessed as minimal motor impairment at 300 mg/kg, ip after 0.5 hrs by rotorod test; type: toxicity, organism-based; design: dose 300 mg/kg, route intraperitoneal; conditions: in vivo; method in brief: as §5
SMILES,Activity [7],Activity [8],Activity [10],Activity [11],Activity [12],Activity [13],Activity [14],Activity [15],Activity [16],Activity [17],Activity [18],Activity [19],Activity [20],Activity [21],Activity [22],Activity [23],Activity [24],Activity [25],Activity [26],Activity [27],also measured
CCC(CO)NCc1ccc2oc3cc(OC)ccc3c(=O)c2c1 (racemic),Non-toxic,Non-toxic,inactive,inactive,inactive,inactive,inactive,inactive,Active,inactive,inactive,Active,Active,inactive,Non-toxic,Non-toxic,Non-toxic,Non-toxic,Non-toxic,Non-toxic,TD50 at 1 h [1]: 213 mg/kg; Ratio TD50/ED50 [2]: <0.43; ED50 [3]: > 500 mg/kg; Ratio TD50/ED50 [4]: 2.66; ED50 [5]: 80 mg/kg; Activity [6]: inactive; Activity [9]: Non-toxic
COc1ccc2c(=O)c3cccc(CN(C)C(C)CO)c3oc2c1 (racemic),Non-toxic,–,–,inactive,inactive,–,inactive,inactive,Active,inactive,inactive,Active,inactive,inactive,–,–,–,–,–,–,Activity [28]: Non-toxic; Activity [29]: Non-toxic; Activity [30]: Non-toxic; Activity [31]: inactive; Activity [32]: inactive
CC[C@H](CO)NCc1ccc2oc3cc(OC)ccc3c(=O)c2c1,Non-toxic,Non-toxic,inactive,inactive,inactive,inactive,inactive,inactive,Active,–,inactive,Active,Active,inactive,Non-toxic,Non-toxic,Non-toxic,Non-toxic,Non-toxic,Non-toxic,Ratio TD50/ED50 [33]: <1.54; ED50 [34]: > 175 mg/kg; Ratio TD50/ED50 [35]: 2.51; ED50 [36]: 107 mg/kg; TD50 at 1 h [1]: 269 mg/kg; Activity [37]: inactive; Activity [38]: inactive; Activity [39]: inactive; Activity [28]: Non-toxic
C[C@@H](CO)NCc1ccc2oc3ccc(Cl)cc3c(=O)c2c1,Non-toxic,Non-toxic,inactive,inactive,inactive,inactive,inactive,inactive,Active,Active,inactive,inactive,–,inactive,Non-toxic,Non-toxic,Non-toxic,Non-toxic,Non-toxic,Non-toxic,TD50 at 2 h [40]: 313 mg/kg; Ratio TD50/ED50 [41]: <0.84; ED50 [42]: > 375 mg/kg; Ratio TD50/ED50 [35]: 3.93; ED50 [36]: 79.7 mg/kg; Activity [43]: inactive; Activity [37]: inactive; Activity [6]: inactive; Activity [28]: Non-toxic; Activity [44]: Non-toxic; Activity [9]: Non-toxic
